The values that follow come from paper PMC8370243 (Antimicrobial Agents and Chemotherapy, 2021).

Series [1] has as its system SARS-CoV-2. The series is classed as cell-based. To be noted: Vero E6 cells, 46 to 50 h.
In a further series the test system is Vero E6 cells. Description: Concentration-response cell viability assay, Vero E6 cells. The series is classed as cell-based, African green monkey. To be noted: noninfected.
For series [2] the following is noted: clinical phase 1 trials; cited from earlier work.
The nature of series [3]: Concentration-response cell viability assay, Vero E6 cells. To be noted: African green monkey, noninfected, CC50, Vero E6 cells. The series is classed as cell-based, African green monkey.
Series [4] deals with SARS-CoV-2. The series is classed as cell-based.
The test system of series [5] is SARS-CoV-2. The series is classed as cell-based. The source holds these as a separate data set.
Series [6] in a line: Concentration-response cell viability assay, Huh7.5 cells. The series is classed as cell-based, human. The settings on record: human, noninfected. The gist of the method:
(§1)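 Huh7.5 hepatoma cells in DMEM/10% heat-inactivated FBS with penicillin/streptomycin, plated at 9,000 cells/well. The following day, noninfected cultures received test compound dilution series (DMSO-dissolved) or DMSO alone. Incubation was 70–74 h, then CellTiter 96 Aqueous One reagent for 1–3 h at 37°C, 5% CO₂, and absorbance at 492 nm. Each concentration had 2–4 replicate wells, normalised to the mean of 12 untreated control wells on each plate.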

The nature of series [7]: Concentration-response cell viability assay, A549-hACE2 cells. To be noted: human, noninfected. The series is classed as cell-based, human.
The test system of series [8] is SARS-CoV-2. As to the kind of experiment: Short-term assay for interactions of PIs and remdesivir, Vero E6 cells. The series is classed as cell-based. To be noted: for residual infectivity: Vero E6, treatment condition 3; for interaction with remdesivir (method of Chou and Talalay, CompuSyn): Vero E6 and A549-hACE2 data sets.
Series [9] deals with SARS-CoV-2. The series is classed as cell-based. The settings on record: Vero E6.
Series [10] relates to SARS-CoV-2. The series is classed as cell-based. To be noted: A549-hACE2.
Another series concerns Huh7.5 cells. As to the kind of experiment: Concentration-response cell viability assay, Huh7.5 cells. The series is classed as cell-based, human. To be noted: noninfected. The gist of the method: as §1
The test system of another series is A549-hACE2 cells. As to the kind of experiment: Concentration-response cell viability assay, A549-hACE2 cells. The series is classed as cell-based, human. To be noted: noninfected.
The conditions of series [11]: rats; single oral administration; cited from earlier work.
Series [12] deals with SARS-CoV-2. The settings on record: cited from earlier work.
[13] abbreviates: Severe acute respiratory syndrome coronavirus 2, Huh7.5.
[14] abbreviates: Severe acute respiratory syndrome coronavirus 2.
Where [15] appears, read: A549-hACE2 cells, […], 46 to 50 h.

pEC50: −log10 of the molar value. Where two headings read alike, the source gives them in different places.

As a reminder, the pEC50 is −log10 of the EC50, conventionally taken in molar units. A word on the CC50: it is the concentration giving 50% cytotoxicity. Read a low CC50 as greater toxicity to the cells. Regarding `CCCCCOc1ccc(NC(=S)NC(=O)c2cccnc2)cc1C(F)(F)F` [ACH-806], the pEC50 with SARS-CoV-2 [1] is 4.34. Moreover, the CC50 in the series with Vero E6 cells is > 429 µM. The “adverse finding that halted development” value in series [2] was “reversible nephrotoxicity”.

Turning to `C=C[C@@H]1C[C@]1(NC(=O)[C@@H]1C[C@@H](Oc2ncc(OC)c3ccc(Cl)cc23)CN1C(=O)[C@@H](NC(=O)OC(C)(C)C)C(C)(C)C)C(=O)NS(=O)(=O)C1CC1` [Asunaprevir, asunaprevir], it took 263 µM to reach half-maximal cytotoxicity in [3] (CC50).

Take `CC(C)(C)NC(=O)N[C@H](C(=O)N1C[C@H]2[C@@H]([C@H]1C(=O)NC(CC1CCC1)C(=O)C(N)=O)C2(C)C)C(C)(C)C` (stereo partly shown) [Boceprevir, boceprevir]: the pEC50 in the series with SARS-CoV-2 [1] was 4.36; in the series with SARS-CoV-2 [4] (setting [13]) it was 4.38; with SARS-CoV-2 [5] (setting [14]), 4.70. The CC50 was > 1210 µM in series [3], 701 µM in [6] and > 1210 µM in series [7]. For the same compound, the residual infectivity in the series with SARS-CoV-2 [8] (17.4 μM boceprevir singly) came out at 79%. In the series with SARS-CoV-2 [8], the “interaction with remdesivir (method of Chou and Talalay, CompuSyn)” value (“interaction with remdesivir” for short) is listed as “primarily antagonistic”. Moreover, the “viral RNA titers in supernatant” value in the series with SARS-CoV-2 [9] (3-fold EC50 boceprevir) and in the series on SARS-CoV-2 [9] (5-fold EC50 boceprevir) was “decreased to values around the lower limit of quantification” each time. The “viral suppression (immunostaining)” value was “sustained viral suppression” in the series on SARS-CoV-2 [9] (3-fold EC50 boceprevir, […], follow-up 9 days) and “sustained viral suppression” in the series with SARS-CoV-2 [9] (5-fold EC50 boceprevir, […], follow-up 17 days). Also, the “effect on viral spread (viral RNA titers)” value (from here on “effect on viral spread”) is listed as “minor impact” with SARS-CoV-2 [10] (1- to 5-fold EC50 boceprevir); “no to little effect” in the series on SARS-CoV-2 [10] (1-fold EC50 PI singly); “viral suppression” in the series with SARS-CoV-2 [10] (8-fold EC50 boceprevir, observation period 13 days).

On to `CC(C)(C)OC(=O)N[C@H]1CCCCC/C=C\[C@@H]2C[C@@]2(C(=O)NS(=O)(=O)C2CC2)NC(=O)[C@@H]2C[C@@H](OC(=O)N3Cc4cccc(F)c4C3)CN2C1=O` [Danoprevir, danoprevir], for which the CC50 in the series with Vero E6 cells was > 243 µM.

For the compound `COc1ccc2c(O[C@@H]3C[C@H]4C(=O)N[C@]5(C(=O)NS(=O)(=O)C6CC6)C[C@H]5/C=C\CCCCC[C@H](CC(=O)N5CCCC(F)(F)C5)C(=O)N4C3)cc(-c3nc(C(C)C)cs3)nc2c1C` [Deldeprevir, deldeprevir], the CC50 in series [3] is 56 µM.

As for `CC(C)(C)[C@@H]1NC(=O)O[C@@H]2CCC[C@H]2OC/C=C/C(F)(F)c2nc3ccccc3nc2O[C@@H]2C[C@@H](C(=O)N[C@]3(C(=O)NS(=O)(=O)C4(C)CC4)C[C@H]3C(F)F)N(C2)C1=O` [Glecaprevir, glecaprevir], the pEC50 in the series with SARS-CoV-2 [5] (setting [14]) is < 4.03. Further, the cytotoxic concentration (CC50) (in the series with Vero E6 cells; in series [7]) was > 268 µM in each case.

Regarding `C=C[C@@H]1C[C@]1(NC(=O)[C@@H]1C[C@@H]2CN1C(=O)[C@H](C(C)(C)C)NC(=O)O[C@@H]1C[C@H]1CCCCCc1nc3ccc(OC)cc3nc1O2)C(=O)NS(=O)(=O)C1CC1.O` [Grazoprevir, grazoprevir], the pEC50 in the series on SARS-CoV-2 [1] was 4.38; in the series on SARS-CoV-2 [4] (Huh7.5 cells, […], 70 to 74 h), 4.70; in the series with SARS-CoV-2 [5] (setting [15]) it was 4.59. The CC50 worked out at 239 µM with Vero E6 cells, 133 µM with Huh7.5 cells and 125 µM in the series with A549-hACE2 cells. Moreover, the “interaction with remdesivir” value in the series on SARS-CoV-2 [8] is “primarily synergistic”. The same compound registered an infected culture cells in the series with SARS-CoV-2 [9] (1-fold EC50 PI, […]) of 90%. Also, the “effect on viral spread” value in the series with SARS-CoV-2 [10] (1-fold EC50 PI singly) is given as “no to little effect”.

`CCCC[C@H](NC(=O)[C@@H]1[C@@H]2[C@H](CN1C(=O)[C@@H](NC(=O)NC1(CS(=O)(=O)C(C)(C)C)CCCCC1)C(C)(C)C)C2(C)C)C(=O)C(=O)NC1CC1` [Narlaprevir, narlaprevir] gave a pEC50 with SARS-CoV-2 [1] of 4.43. The compound also showed a CC50 in series [3] of 269 µM. Also, the “interaction with remdesivir” value in the series with SARS-CoV-2 [8] is “primarily antagonistic”.

For `Cc1cnc(C(=O)N[C@H]2CCCCC/C=C\[C@@H]3C[C@@]3(C(=O)NS(=O)(=O)C3CC3)NC(=O)[C@@H]3C[C@@H](Oc4nc5ccccc5c5ccccc45)CN3C2=O)cn1` [Paritaprevir, paritaprevir], in the series with Vero E6 cells, the CC50 stood at 123 µM. Besides, the “interaction with remdesivir” value in the series with SARS-CoV-2 [8] is listed as “primarily synergistic”.

Turning to `CCC(CC)COC(=O)[C@H](C)N[P@](=O)(OC[C@H]1O[C@@](C#N)(c2ccc3c(N)ncnn23)[C@H](O)[C@@H]1O)Oc1ccccc1` [Remdesivir, remdesivir], the pEC50 in the series with SARS-CoV-2 [5] (setting [14]) is 7.00. Further, the residual infectivity amounted to 83% in the series with SARS-CoV-2 [8] (0.6 μM remdesivir singly) and 47% in the series on SARS-CoV-2 [8] (1.7 μM remdesivir singly).

As to `COc1ccc2c(O[C@@H]3C[C@H]4C(=O)N[C@]5(C(=O)NS(=O)(=O)C6CC6)C[C@H]5/C=C\CCCCN(C)C(=O)[C@@H]4C3)cc(-c3nc(C(C)C)cs3)nc2c1C` [Simeprevir, simeprevir], the pEC50 is 4.85 with SARS-CoV-2 [4] (setting [13]), 5.05 in the series with SARS-CoV-2 [5] (setting [14]) and 6.00 in the series on SARS-CoV-2 [12] (human lung cells). The figures for the CC50 in [3], in [6] and in [7] were 59 µM, 33 µM and 56 µM, respectively. In the series on SARS-CoV-2 [8] (11.1 μM simeprevir singly), this compound returned a residual infectivity of 100%. In the series on SARS-CoV-2 [10] (1-fold EC50 PI singly), the “effect on viral spread” value is on record as “no to little effect”. In [11], the “concentration in the intestine relative to plasma” value is listed as “up to 128 fold”. In [11], the “concentrations in other tissues relative to plasma” value was “roughly equal to plasma concentrations”.

For the compound `CCC[C@H](NC(=O)[C@@H]1[C@H]2CCC[C@H]2CN1C(=O)[C@@H](NC(=O)[C@@H](NC(=O)c1cnccn1)C1CCCCC1)C(C)(C)C)C(=O)C(=O)NC1CC1` [Telaprevir, telaprevir], the CC50 in [3] is > 432 µM.

In turn, `CC[C@@H]1C[C@]1(NC(=O)[C@@H]1C[C@@H]2CN1C(=O)[C@H](C(C)(C)C)NC(=O)OCC(C)(C)CCCCc1cccc3c1CN(C3)C(=O)O2)C(=O)NS(=O)(=O)C1CC1` [Vaniprevir, vaniprevir] returned a CC50 with Vero E6 cells of 171 µM.

For the compound voxilaprevir, the pEC50 with SARS-CoV-2 [1] is < 4.57; with SARS-CoV-2 [5] (setting [15]) it was 5.00; in the series with SARS-CoV-2 [12] (A549-hACE2 cell line), < 5.00. In addition, the CC50 in the series on Vero E6 cells was 72 µM; with A549-hACE2 cells, 81 µM.
